Source: ChEMBL document CHEMBL4732226, “Discovery of a potent G-protein-coupled receptor 119 agonist for the treatment of type 2 diabetes” (Bioorg Med Chem, 2021)

Legend:
[1] = Toxicity in female Wistar rat assessed as ratio of uterus to body weight at 400 mg/kg, po after 28 days (reference value: 0.335 +/- 0.108); format: organism-based; conditions: in vivo, 672 h, time 28 day
[2] = Toxicity in female Wistar rat assessed as ratio of kidney to body weight at 200 mg/kg, po after 28 days (reference value: 0.801 +/- 0.071); format: organism-based; conditions: in vivo, 672 h, time 28 day
[3] = Toxicity in female Wistar rat assessed as AST level at 100 mg/kg, po after 28 days (reference value: 128.84 +/- 21.42 U/L); format: organism-based; conditions: in vivo, 672 h, time 28 day
[4] = Toxicity in female Wistar rat assessed as urea level at 200 mg/kg, po after 28 days (reference value: 48.09 +/- 5.3 mg/dl); format: organism-based; conditions: in vivo, 672 h, time 28 day
[5] = Toxicity in female Wistar rat assessed as urea level at 100 mg/kg, po after 28 days (reference value: 48.09 +/- 5.3 mg/dl); format: organism-based; conditions: in vivo, 672 h, time 28 day
[6] = Half life in Wistar rat at 10 mg/kg, po up to 24 hrs; format: ADME, organism-based; conditions: in vivo
Method in brief: (§1)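 Single oral dose at 10 mg/kg given to male Wistar rats and to Beagle dogs; bioavailability also determined in both species.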

Mus musculus [7] = assay: Antidiabetic activity in glucose-stimulated […] mouse assessed as reduction in blood glucose level at 50 mg/kg, po pretreated for 30 mins followed by glucose-stimulation and measured up to 120 mins by OGTT method relative to control; format: functional; parameters: scale not given: the % may be the effect or the level left; conditions: 0.5 h
Method in brief: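 C57 mice aged 6–8 weeks were grouped by non-fasting glucose and fasted overnight. Single oral dose of 50 mg/kg; 30 min later basal bleed and oral glucose 3 g/kg. Serum glucose taken at 20, 40, 60 and 120 min. Change in glucose AUC calculated.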

[8] = Toxicity in male Wistar rat assessed as urea level at 100 mg/kg, po after 28 days (reference value: 58.14 +/- 9.13 mg/dl); format: organism-based; conditions: in vivo, 672 h, time 28 day
[9] = Toxicity in female Wistar rat assessed as ratio of thymus to body weight at 400 mg/kg, po after 28 days (reference value: 0.260 +/- 0.025); format: organism-based; conditions: in vivo, 672 h, time 28 day
[10] = Toxicity in female Wistar rat assessed as ratio of ovaries to body weight at 400 mg/kg, po after 28 days (reference value: 0.091 +/- 0.009); format: organism-based; conditions: in vivo, 672 h, time 28 day
[11] = Toxicity in male Wistar rat assessed as ratio of heart to body weight at 100 mg/kg, po after 28 days (reference value: 0.333 +/- 0.036); format: organism-based; conditions: in vivo, 672 h, time 28 day
[12] = Toxicity in male Wistar rat assessed as urea level at 200 mg/kg, po after 28 days (reference value: 58.14 +/- 9.13 mg/dl); format: organism-based; conditions: in vivo, 672 h, time 28 day
[13] = Toxicity in female po dosed Wistar rat after 28 days; format: organism-based; conditions: in vivo, time 28 day
Method in brief: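 Repeated-dose oral gavage study in Wistar rats, 10 per sex per group, at 100, 200 and 400 mg/kg once daily for 28 days. Clinical signs, mortality, neurobehaviour, food intake, body weight and ophthalmic examination were monitored, followed by blood biochemistry, organ weights and histopathology on day 29.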

[14] = Toxicity in male Wistar rat assessed as ALT level at 200 mg/kg, po after 28 days (reference value: 30.47 +/- 2.63 U/L); format: organism-based; conditions: in vivo, 672 h, time 28 day
[15] = Toxicity in female Wistar rat assessed as ratio of kidney to body weight at 400 mg/kg, po after 28 days (reference value: 0.801 +/- 0.071); format: organism-based; conditions: in vivo, 672 h, time 28 day
[16] = Toxicity in male Wistar rat assessed as ratio of adrenals to body weight at 100 mg/kg, po after 28 days (reference value: 0.020 +/- 0.003); format: organism-based; conditions: in vivo, 672 h, time 28 day
[17] = Toxicity in male Wistar rat assessed as globulin level at 400 mg/kg, po after 28 days (reference value: 2.62 +/- 0.12 g/dl); format: organism-based; conditions: in vivo, 672 h, time 28 day
Mus musculus [18] = assay: Antidiabetic activity in db/db mouse assessed as reduction in blood glucose level at 50 mg/kg, po pretreated for 30 mins followed by glucose-stimulation and measured up to 120 mins by OGTT method relative to control; format: functional; parameters: scale not given: the % may be the effect or the level left; conditions: 0.5 h
Method in brief: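 db/db mice aged 5–7 weeks were fasted and grouped by fasting serum glucose. Single oral dose of 50 mg/kg; 30 min later basal bleed and oral glucose 2 g/kg. Serum glucose taken at 30, 60 and 120 min. AUC glucose excursion computed against a no-glucose water group and expressed as % reduction vs vehicle; mean ± s.e.m.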

[19] = Toxicity in female Wistar rat assessed as ratio of heart to body weight at 400 mg/kg, po after 28 days (reference value: 0.38 +/- 0.037); format: organism-based; conditions: in vivo, 672 h, time 28 day
[20] = Toxicity in male Wistar rat assessed as ratio of epididymides to body weight at 100 mg/kg, po after 28 days (reference value: 0.361 +/- 0.028); format: organism-based; conditions: in vivo, 672 h, time 28 day
[21] = Toxicity in male Wistar rat assessed as ratio of epididymides to body weight at 200 mg/kg, po after 28 days (reference value: 0.361 +/- 0.028); format: organism-based; conditions: in vivo, 672 h, time 28 day
[22] = Toxicity in female Wistar rat assessed as albumin level at 100 mg/kg, po after 28 days (reference value: 3.57 +/- 0.14 g.dl); format: organism-based; conditions: in vivo, 672 h, time 28 day
[23] = Toxicity in male Wistar rat assessed as globulin level at 100 mg/kg, po after 28 days (reference value: 2.62 +/- 0.12 g/dl); format: organism-based; conditions: in vivo, 672 h, time 28 day
[24] = Toxicity in male Wistar rat assessed as ratio of liver to body weight at 400 mg/kg, po after 28 days (reference value: 3.142 +/- 0.231); format: organism-based; conditions: in vivo, 672 h, time 28 day
[25] = Toxicity in male Wistar rat assessed as AST level at 100 mg/kg, po after 28 days (reference value: 119.4 +/- 9.3 U/L); format: organism-based; conditions: in vivo, 672 h, time 28 day
[26] = Toxicity in female Wistar rat assessed as ratio of spleen to body weight at 200 mg/kg, po after 28 days (reference value: 0.244 +/- 0.032); format: organism-based; conditions: in vivo, 672 h, time 28 day
[27] = Toxicity in male Wistar rat assessed as ratio of kidney to body weight at 400 mg/kg, po after 28 days (reference value: 0.787 +/- 0.078); format: organism-based; conditions: in vivo, 672 h, time 28 day
[28] = Toxicity in male Wistar rat assessed as ratio of testes to body weight at 100 mg/kg, po after 28 days (reference value: 1.248 +/- 0.073); format: organism-based; conditions: in vivo, 672 h, time 28 day
[29] = Toxicity in female Wistar rat assessed as creatinine level at 200 mg/kg, po after 28 days (reference value: 0.6 +/- 0.04 mg/dl); format: organism-based; conditions: in vivo, 672 h, time 28 day
[30] = Elimination rate constant in Wistar rat at 10 mg/kg, po up to 24 hrs; format: ADME, organism-based; conditions: in vivo; method in brief: as §1
[31] = Toxicity in male Wistar rat assessed as creatinine level at 200 mg/kg, po after 28 days (reference value: 0.61 +/- 0.04 mg/dl); format: organism-based; conditions: in vivo, 672 h, time 28 day

Question: With `Cc1c(Oc2cccc(/C=C3\SC(=O)NC3=O)c2)ncnc1OC1CCN(C(=O)OC(C)(C)C)CC1` as the compound, how does the Ratio [1] read?
Answer: The Ratio was 0.429.

Question: What about the Ratio [2] of the same compound?
Answer: The Ratio was 0.84.

Question: And the Activity [3]?
Answer: The Activity was 120.42 U/L.

Question: What about the Activity [4] of the same compound?
Answer: Its Activity is 46.42 mg/dL.

Question: What about the Activity [5] of the same compound?
Answer: Its Activity is 47.84 mg/dL.

Question: And the half-life [6]?
Answer: The half-life was 12.3 h.

Question: And the Activity (Mus musculus [7])?
Answer: The Activity was 32.4%.

Question: And the Activity [8]?
Answer: Its Activity is 55.36 mg/dL.

Question: And the Ratio [9]?
Answer: The Ratio was 0.244.

Question: What about the Ratio [10] of the same compound?
Answer: The Ratio was 0.081.

Question: And the Ratio [11]?
Answer: Its Ratio is 0.347.

Question: What about the Activity [12] of the same compound?
Answer: The Activity was 55.62 mg/dL.

Question: What about the NOAEL at 672 h [13] of the same compound?
Answer: The NOAEL at 672 h was over 400 mg/kg.

Question: And the Activity [14]?
Answer: Its Activity is 30.15 U/L.

Question: And the Ratio [15]?
Answer: Its Ratio is 0.806.

Question: What about the Ratio [16] of the same compound?
Answer: The Ratio was 0.023.

Question: And the Activity [17]?
Answer: Its Activity is 2.53 g/dL.

Question: What about the Activity (Mus musculus [18]) of the same compound?
Answer: Its Activity is 69.1%.

Question: And the Ratio [19]?
Answer: The Ratio was 0.367.

Question: And the Ratio [20]?
Answer: Its Ratio is 0.371.

Question: What about the Ratio [21] of the same compound?
Answer: The Ratio was 0.406.

Question: And the Activity [22]?
Answer: Its Activity is 3.59 g/dL.

Question: And the Activity [23]?
Answer: Its Activity is 2.5 g/dL.

Question: And the Ratio [24]?
Answer: The Ratio was 3.22.

Question: And the Activity [25]?
Answer: Its Activity is 114.13 U/L.

Question: And the Ratio [26]?
Answer: The Ratio was 0.242.

Question: And the Ratio [27]?
Answer: The Ratio was 0.845.

Question: And the Ratio [28]?
Answer: Its Ratio is 1.228.

Question: And the Activity [29]?
Answer: Its Activity is 0.66 mg/dL.

Question: And the k el at 24 h [30]?
Answer: Its k el at 24 h is 1.94e-05 s⁻¹.

Question: What about the Activity [31] of the same compound?
Answer: Its Activity is 0.57 mg/dL.
